Laboratory results reported in ChEMBL document CHEMBL4834495, “A Green-Absorbing, Red-Fluorescent Phenalenone-Based Photosensitizer as a Theranostic Agent for Photodynamic Therapy” (ACS Med Chem Lett, 2021).
One block for each molecule: values may come before it. The source made the active and inactive calls. No cut-off for these calls is given here.

Columns and labels:
[1] = Absorption property of the compound in PBS containing 1% DMSO assessed as maximum absorption wavelength at pH 7.4 by UV-visible spectrophotometric method; assay type: physicochemical; settings: buffer
[2] = Induction of singlet oxygen generation in PBS assessed as singlet oxygen quantum yield at pH 7.4 irradiated with 415 nm LED light by ABDA sensor based UV-Vis spectrometer analysis; assay type: functional
[3] = Induction of singlet oxygen generation in PBS assessed as singlet oxygen quantum yield at pH 7.4 irradiated with 490 nm LED light by ABDA sensor based UV-Vis spectrometer analysis; assay type: functional
[4] = Fluorescence property of the compound in DMSO assessed as quantum yield; assay type: physicochemical
[5] = Induction of singlet oxygen generation in DMSO assessed as singlet oxygen quantum yield at pH 7.4 irradiated with 530 nm LED light by ABDA sensor based UV-Vis spectrometer analysis; assay type: functional
[6] = Emission property of the compound in DMSO assessed as maximum emission wavelength; assay type: physicochemical
[7] = Absorption property of the compound in DMSO assessed as maximum absorption wavelength at pH 7.4 by UV-visible spectrophotometric method; assay type: physicochemical
[8] = Solubility of the compound in PBS containing 1% DMSO assessed as aggregate formation by measuring reduction in fluorescence intensity at 2 uM at pH 7.4 by fluorescence analysis; assay type: physicochemical; settings: buffer, pH 7.4, 2 µM
[9] = Solubility of the compound in PBS containing 1% DMSO assessed as aggregate formation by measuring reduction in singlet oxygen formation irradiated with 530 nm LED light by ABDA sensor based UV-Vis spectrometer analysis; assay type: physicochemical; settings: buffer
PANC-1 [10] = assay: Induction of ROS production in human PANC-1 cells assessed as increase in green fluorescence intensity at 2 uM incubated for 3 hrs followed by irradiation with 530 nm LED light for 10 mins by DCFH2-DA staining based fluorescence microscopy; assay type: functional, cell-based; settings: time 190.0 min
Summary of the method: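 PANC-1 cells in reduced-serum Opti-MEM received compound from a DMSO stock (2 μM final) for 3 h, plus the ROS sensor DCFH2-DA. Cells were irradiated at 530 nm for 10 min (11.14 J/cm2). Green DCF fluorescence was imaged by fluorescence microscopy and compared with non-irradiated cells and with single-agent irradiated controls.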

PANC-1 [11] = assay: Phototoxicity against human PANC-1 cells assessed as reduction in cell viability incubated for 3 hrs followed by 525 nm green-light irradiation for 15 mins and measured after overnight incubation by MTT assay; assay type: functional, cell-based
Summary of the method: (§1)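 PANC-1 cells were treated with compound (0–2 μM), then either kept dark or irradiated 15 min under a green-filtered lamp (emission max 525 nm, 16.61 J/cm2). Cells were then cultured 24 h in the dark, and viability was read by standard MTT assay. Data are mean ± SD, n = 9; IC50 was taken from the dose–response.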

PANC-1 [12] = assay: Dark toxicity against human PANC-1 cells assessed as reduction in cell viability incubated for 24 hrs by MTT assay; assay type: functional, cell-based; settings: PANC-1, 24 h; summary of the method: as §1
PANC-1 [13] = assay: Induction of apoptosis in human PANC-1 cells at 0.5 uM incubated for 3 hrs followed by incubation under dark conditions for 30 mins by Annexin V-FITC/PI staining based flow cytometric analysis; assay type: functional, cell-based; settings: time 210.0 min
PANC-1 [14] = assay: Antitumor activity against human PANC-1 cell 3D spheroids assessed as reduction in spheroid diameter at 0.063 to 1.5 uM incubated for 3 hrs followed by irradiation with 525 nm green lamp light for 15 mins and measured after 27 hrs by ReadyProbes Blue/Green reagent based cell viability imaging analysis; assay type: functional; settings: dose 0.063-1.5 µM, time 1815.0 min
Summary of the method: (§2)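 PANC-1 spheroids incubated 3 h with compound (0–1.5 μM), then either kept dark or irradiated 15 min with a green-filtered lamp (emission max 525 nm, 16.61 J/cm2). Diameter and morphology were assessed from bright-field images. Viability was imaged at 10× with the ReadyProbes Blue/Green kit: Hoechst 33342 stains all nuclei blue, and a green nuclear dye stains dead cells.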

PANC-1 [15] = assay: Antitumor activity against human PANC-1 cell 3D spheroids assessed as changes in spheroid morphology and density incubated for 3 hrs followed by irradiation with 525 nm green lamp light for 15 mins and measured after 27 hrs by ReadyProbes Blue/Green reagent based cell viability imaging analysis; assay type: functional; settings: dose 0.063-1.5 µM, time 1815.0 min; summary of the method: as §2
[16] = Absorption property of the compound in PBS assessed as molar extinction coefficient in presence of BSA by absorbance based analysis; assay type: physicochemical; settings: buffer
[17] = Solubility of the compound in DMEM medium assessed as aggregate formation by measuring reduction in fluorescence intensity at 9 uM by fluorescence analysis; assay type: physicochemical
[18] = Solubility of the compound in Opti-MEM medium assessed as aggregate formation by measuring reduction in fluorescence intensity at 9 uM by fluorescence analysis; assay type: physicochemical
[19] = Photostability of the compound in PBS assessed as absorbance at 546 nm at 2 uM measured upon irradiation with 530 nm LED light in presence of BSA by absorbance based analysis; assay type: physicochemical; settings: buffer
PANC-1 [20] = assay: Antitumor activity against human PANC-1 cell 3D spheroids assessed as total spheroid breakage at 1.5 uM incubated for 3 hrs followed by irradiation with 525 nm green lamp light for 15 mins and measured after 27 hrs by ReadyProbes Blue/Green reagent based cell viability imaging analysis; assay type: functional; settings: time 1815.0 min; summary of the method: as §2
PANC-1 [21] = assay: Antitumor activity against human PANC-1 cell 3D spheroids assessed as spheroid cell death at 0.38 to 1.5 uM incubated for 3 hrs followed by irradiation with 525 nm green lamp light for 15 mins and measured after 27 hrs by Hoechst33342 nuclear staining based analysis; assay type: functional; settings: dose 0.38-1.5 µM, time 1815.0 min; summary of the method: as §2
PANC-1 [22] = assay: Antitumor activity against human PANC-1 cell 3D spheroids assessed as total spheroid breakage at 0.063 to 1.5 uM incubated for 3 hrs under dark conditions by ReadyProbes Blue/Green reagent based cell viability imaging analysis; assay type: functional; settings: dose 0.063-1.5 µM; summary of the method: as §2
PANC-1 [23] = assay: Antitumor activity against human PANC-1 cell 3D spheroids assessed as spheroid diameter at 0.063 to 1.5 uM incubated for 3 hrs under dark conditions by ReadyProbes Blue/Green reagent based cell viability imaging analysis; assay type: functional; settings: dose 0.063-1.5 µM; summary of the method: as §2
PANC-1 [24] = assay: Antitumor activity against human PANC-1 cell 3D spheroids assessed as spheroid cell death at 0.063 to 1.5 uM incubated for 3 hrs under dark conditions by Hoechst33342 staining based analysis; assay type: functional; settings: dose 0.063-1.5 µM; summary of the method: as §2
PANC-1 [25] = assay: Induction of apoptosis in human PANC-1 cells at 0.5 uM incubated for 3 hrs followed by irradiation with 525 nm green lamp light for 15 mins and measured after 24 hrs by Annexin V-FITC/PI staining based fluorescence microscopy; settings: time 1635.0 min
[26] = Absorption property of the compound in PBS assessed as molar extinction coefficient by absorbance based analysis; assay type: physicochemical; settings: buffer

Activity [1]: 418 nm
Compound: COc1ccc2cccc3c2c1C(=O)C=C3
Activity [2]: 0.68

Activity [1]: 439 nm
Compound: O=C1C=Cc2cccc3ccc(O)c1c23
Activity [2]: 0.96

Activity [26]: 10000 M⁻¹ cm⁻¹
Compound: O=C1C=Cc2cccc3cccc1c23 [PERINAPHTHENONE]
Activity [2]: 1

Activity [1]: 485 nm
Compound: Nc1cc2c3c(c(O)ccc3c1)C(=O)C=C2
Activity [3]: < 0.01

Activity [1]: 548 nm
Activity [6]: 597 nm
Activity [26]: 12736 M⁻¹ cm⁻¹
Activity [7]: 518 nm
Activity [4]: 0.26
Compound: Nc1ccc2c3c(cccc13)C(=O)C=C2
Activity [5]: < 0.01

Second part, the molecule before the results:

Compound: Nc1cc2c3c(cccc3c1)C(=O)C=C2
Activity [1]: 457 nm
Activity [2]: 0.18

Compound: O=C1OC2(c3ccccc31)c1cc(Br)c(O)c(Br)c1Oc1c2cc(Br)c(O)c1Br
Activity [3]: 0.57

Compound: CCN(CC)c1ccc2c(-c3ccccc3C(=O)O)c3ccc(=[N+](CC)CC)cc-3oc2c1.[Cl-] [RHODAMINE]
Activity [4]: 0.5

Compound: Nc1cc2c3c(cccc3c1Br)C(=O)C=C2
Activity [1]: 458 nm
Activity [2]: 0.1

Compound: Nc1c(Br)cc2c3c(cccc13)C(=O)C(Br)=C2
Activity [5]: 0.47
Activity [1]: 546 nm
Activity [6]: 602 nm
Activity [7]: 525 nm
solubility [8]: Insoluble
solubility [9]: Insoluble
Activity (PANC-1 [10]): Active
Activity (PANC-1 [11]): Dose-Dependent Effect
IC50 (PANC-1 [11]; PANC-1, light or radiation study): 166 nM
IC50 (PANC-1 [12]): > 2000 nM
Activity (PANC-1 [13]): inactive
Activity (PANC-1 [14]): Active
Activity (PANC-1 [15]): Dose-Dependent Effect
Activity [16]: 12695 M⁻¹ cm⁻¹
Activity [4]: 0.29
solubility [17]: Insoluble
solubility [18]: Insoluble
Stabilty [19]: Stable
Activity (PANC-1 [20]): Active
Activity (PANC-1 [21]): Active
Activity (PANC-1 [22]): inactive
Activity (PANC-1 [23]): inactive
Activity (PANC-1 [24]): inactive
Activity (PANC-1 [25]): Active

Compound: COc1ccc2cccc3c2c1C(=O)C(Br)=C3
Activity [1]: 427 nm
Activity [2]: 0.89
